# The source made the active and inactive calls. The calls are words filed in the database; no cut-off is given here. Residues, ends and D or L forms follow the SMILES beside them. *: point of attachment. X1 = CC(C)CCC[C@@H](C)[C@H]1CCC2C3CC=C4C[C@H](SC[C@@H]5CCN6CC[C@@H](CSCC(=O)*)NC6=N5)CC[C@]4(C)C3CC[C@@]21C; X3 = CC(C)(C)[Si](OC[C@@H]1CCN2CC[C@@H](COC(=O)CCCCC(=O)*)NC2=N1)(c1ccccc1)c1ccccc1; X5 = CC(C)(C)[Si](OC[C@@H]1CCN2CC[C@@H](CNC(=O)CCCCC(=O)*)NC2=N1)(c1ccccc1)c1ccccc1; X2 = CC(C)(C)[Si](OCC1CCN2CCC(CSCC(=O)*)NC2=N1)(c1ccccc1)c1ccccc1; X4 = O=C(CCCCC(=O)*)OC[C@@H]1CCN2CC[C@@H](CO)N=C2N1; X6 = O=C(CCCCC(=O)*)NC[C@@H]1CCN2CC[C@@H](CO)N=C2N1; OBn = c1ccc(CO*)cc1; Bn = c1ccc(C*)cc1
# Columns and labels:
# [1] = biological target: Human immunodeficiency virus type 1 protease (Human immunodeficiency virus 1) (UniProt Q72874); assay: Dimerization inhibition against HIV-1 Protease
# Outline: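 Recombinant HIV-1 PR expressed in E. coli (pET9c-PR). Hydrolysis of DABCYL-γ-abu-[…]EDANS (5.2 μM) was followed by fluorescence (ex 340/em 490 nm) in 100 mM sodium acetate, 1 mM EDTA, 1 M NaCl, pH 4.7, 30 °C, with 3% DMSO final. Initial rates were taken at ≥7 enzyme levels (1.88–28 nM) per inhibitor concentration. Kic/Kid were obtained by Zhang's method from [E]0/√vi vs √vi plots.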
# [2] = biological target: Human immunodeficiency virus type 1 protease (Human immunodeficiency virus 1, UniProt Q72874); assay: In vitro inhibitory activity against HIV-1 Protease
# Outline: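 Recombinant HIV-1 PR expressed in E. coli (pET9c-PR). Fluorogenic DABCYL-γ-abu-[…]EDANS substrate 5.2 μM, enzyme 7.5 nM, in 100 mM sodium acetate, 1 mM EDTA, 1 M NaCl, pH 4.7, 30 °C, 3% DMSO final. Fluorescence read at ex 340/em 490 nm. IC50 fitted from % inhibition across 0.5–28 μM inhibitor. Ki derived by Zhang's method using 1.88–28 nM enzyme.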
# [3] = biological target: Human immunodeficiency virus type 1 protease (Human immunodeficiency virus 1) (UniProt Q72874); assay: Inhibitory activity against HIV-1 Protease at 28 uM
# [4] = biological target: Human immunodeficiency virus type 1 protease (Human immunodeficiency virus 1) (UniProt Q72874); assay: Inhibitory activity against HIV-1 Protease at 14 uM
# [5] = biological target: Human immunodeficiency virus type 1 protease (Human immunodeficiency virus 1) (UniProt Q72874); assay: In vitro inhibitory activity against HIV-1 Protease; No inhibition
# [6] = biological target: Human immunodeficiency virus type 1 protease (Human immunodeficiency virus 1) (UniProt Q72874); assay: Competitive inhibition against HIV-1 Protease
Compound,Kid [1],IC50 [2],further results
"CC(C)C[C@H](NC(=O)[C@@H](NC(=O)[C@H](C)NC(=O)CNC(=O)CSCC1CCN2CCC(CO[Si](c3ccccc3)(c3ccccc3)C(C)(C)C)N=C2N1)[C@@H](C)OCc1ccccc1)C(=O)N[C@@H](CC(N)=O)C(=O)N[C@@H](Cc1ccccc1)C(=O)OCc1ccccc1 (stereo in doubt; 6 (S,S)) [listing 1 of 2 here]",0.15 µM,,
"CC(C)C[C@H](NC(=O)[C@@H](NC(=O)[C@H](C)NC(=O)CNC(=O)CSCC1CCN2CCC(CO[Si](c3ccccc3)(c3ccccc3)C(C)(C)C)N=C2N1)[C@@H](C)OCc1ccccc1)C(=O)N[C@@H](CC(N)=O)C(=O)N[C@@H](Cc1ccccc1)C(=O)OCc1ccccc1 (stereo in doubt; 6'(R,R)) [listing 1 of 2 here]",,2 µM,
COC(=O)[C@H](Cc1ccccc1)NC(=O)[C@H](CC(N)=O)NC(=O)[C@H](CC(C)C)NC(=O)[C@@H](NC(=O)[C@H](C)NC(=O)CCCCC(=O)NC[C@@H]1CCN2CC[C@@H](CO[Si](c3ccccc3)(c3ccccc3)C(C)(C)C)N=C2N1)[C@@H](C)O (X5-ATLNF-OMe),,,inhibition [3]: 28%
COC(=O)[C@H](Cc1ccccc1)NC(=O)[C@H](CC(N)=O)NC(=O)[C@H](CC(C)C)NC(=O)[C@@H](NC(=O)[C@H](C)NC(=O)CCCCC(=O)OC[C@@H]1CCN2CC[C@@H](CO)N=C2N1)[C@@H](C)O (X4-ATLNF-OMe),,,inhibition [4]: 28%
COC(=O)[C@H](Cc1ccccc1)NC(=O)[C@H](CC(N)=O)NC(=O)[C@H](CC(C)C)NC(=O)[C@@H](NC(=O)[C@H](C)NC(=O)CCCCC(=O)NC[C@@H]1CCN2CC[C@@H](CO)N=C2N1)[C@@H](C)O (X6-ATLNF-OMe),,,NI [5]: inactive
CC(C)C[C@H](NC(=O)[C@@H](NC(=O)[C@H](C)NC(=O)CNC(=O)CSCC1CCN2CCC(CO[Si](c3ccccc3)(c3ccccc3)C(C)(C)C)N=C2N1)[C@@H](C)OCc1ccccc1)C(=O)N[C@@H](CC(N)=O)C(=O)N[C@@H](Cc1ccccc1)C(=O)O (some centres undefined) (X2-GAT(Bn)LNF-OH),,11 µM,
CC[C@H](C)[C@H](NC(=O)CNC(=O)CSCC1CCN2CCC(CO[Si](c3ccccc3)(c3ccccc3)C(C)(C)C)N=C2N1)C(=O)N[C@@H](COCc1ccccc1)C(=O)N[C@@H](Cc1ccc(OCc2ccccc2)cc1)C(=O)N[C@@H](CC(N)=O)C(=O)N[C@@H](CC(C)C)C(=O)OC (some centres undefined) (X2-GIS(Bn)Y(Bn)NL-OMe),0.29 µM,3.3 µM,
CC(C)CCC[C@@H](C)[C@H]1CCC2C3CC=C4C[C@H](SC[C@@H]5CCN6CC[C@@H](CSCC(=O)NCC(=O)N[C@@H](C)C(=O)N[C@H](C(=O)N[C@@H](CC(C)C)C(=O)N[C@@H](CC(N)=O)C(=O)N[C@@H](Cc7ccccc7)C(=O)OCc7ccccc7)[C@@H](C)OCc7ccccc7)NC6=N5)CC[C@]4(C)C3CC[C@@]21C (some centres undefined) (X1-GAT(Bn)LNF-OBn),0.4 µM,3 µM,Kic [6]: 0.4 µM
CC[C@H](C)[C@H](NC(=O)CNC(=O)CSCC1CCN2CCC(CO[Si](c3ccccc3)(c3ccccc3)C(C)(C)C)N=C2N1)C(=O)N[C@@H](CO)C(=O)N[C@@H](Cc1ccc(O)cc1)C(=O)N[C@@H](CC(N)=O)C(=O)N[C@@H](CC(C)C)C(=O)OC (some centres undefined) (X2-GISYNL-OMe),,5 µM,Kic [6]: 6 µM
CC[C@H](C)[C@H](NC(=O)[C@H](C)NC(=O)CSCC1CCN2CCC(CO[Si](c3ccccc3)(c3ccccc3)C(C)(C)C)N=C2N1)C(=O)N[C@H](C(=O)N[C@@H](CC(C)C)C(=O)N[C@@H](Cc1c[nH]c2ccccc12)C(=O)OC)[C@@H](C)OCc1ccccc1 (some centres undefined) (X2-AIT(Bn)LW-OMe),6.5 µM,5 µM,
"CC(C)C[C@H](NC(=O)[C@@H](NC(=O)[C@H](C)NC(=O)CNC(=O)CSCC1CCN2CCC(CO[Si](c3ccccc3)(c3ccccc3)C(C)(C)C)N=C2N1)[C@@H](C)OCc1ccccc1)C(=O)N[C@@H](CC(N)=O)C(=O)N[C@@H](Cc1ccccc1)C(=O)OCc1ccccc1 (stereo in doubt; 6'(R,R)) [listing 2 of 2 here]",0.15 µM,,
"CC(C)C[C@H](NC(=O)[C@@H](NC(=O)[C@H](C)NC(=O)CNC(=O)CSCC1CCN2CCC(CO[Si](c3ccccc3)(c3ccccc3)C(C)(C)C)N=C2N1)[C@@H](C)OCc1ccccc1)C(=O)N[C@@H](CC(N)=O)C(=O)N[C@@H](Cc1ccccc1)C(=O)OCc1ccccc1 (stereo in doubt; 6 (S,S)) [listing 2 of 2 here]",,1.6 µM,
COC(=O)[C@H](Cc1ccccc1)NC(=O)[C@H](CC(N)=O)NC(=O)[C@H](CC(C)C)NC(=O)[C@@H](NC(=O)[C@H](C)NC(=O)CCCCC(=O)OC[C@@H]1CCN2CC[C@@H](CO[Si](c3ccccc3)(c3ccccc3)C(C)(C)C)N=C2N1)[C@@H](C)O (X3-ATLNF-OMe),0.55 µM,1.9 µM,

# Source: ChEMBL document CHEMBL1145908 (J Med Chem, 2003)
